Measured values from ChEMBL document CHEMBL4190191, “Cyclic Diarylheptanoids from Corylus avellana Green Leafy Covers: Determination of Their Absolute Configurations and Evaluation of Their Antioxidant and Antimicrobial Activities” (J Nat Prod, 2017).
The source made the active and inactive calls. The rule behind the calls is not given here.

Key:
Plasma [1] = test: Antioxidant activity in human plasma assessed as inhibition of H2O2-induced lipid peroxidation at 10 uM after 30 mins by TBARS assay relative to control; type: functional, cell-free
Procedure, shortened: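 Fresh plasma from medication-free donors was incubated for 30 min at 37 °C with compound (0.1–100 μM) plus 2 mM H2O2. Lipid peroxidation was quantified as TBARS. Data are from 5–9 independent experiments, as mean ± SD.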

Plasma [2] = test: Antioxidant activity in human plasma assessed as inhibition of H2O2/Fe2+-induced lipid peroxidation at 10 uM after 30 mins by TBARS assay relative to control; type: functional, cell-free
Procedure, shortened: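 Human donor plasma was incubated for 30 min at 37 °C with compound at 10 μM plus 4.7 mM H2O2, 3.8 mM […] and 2.5 mM EDTA. Peroxidation was read as TBARS concentration.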

Staphylococcus aureus [3] = test: Antimicrobial activity against Staphylococcus aureus DSM 25923 assessed as growth inhibition at 40 ug per disc after 24 to 48 hrs (reference value: 0 millimeter); type: functional; conditions: read-out: DIZ
[4] = Cytotoxicity against human DeFew cells at 10 to 100 uM by MTT assay; type: cell-based
Procedure, shortened: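 DeFew human B-lymphoma cells were maintained in RPMI 1640 with 10% FBS, 1% penicillin/streptomycin and 2 mM L-glutamine, in humidified 5% CO2 at 37 °C. Cells were exposed to 10–100 μM, and viability was read by MTT.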

Escherichia coli [5] = test: Antimicrobial activity against Escherichia coli DSM 8579 assessed as growth inhibition at 40 ug per disc after 24 to 48 hrs (reference value: 0 millimeter); type: functional; conditions: read-out: DIZ
Pseudomonas aeruginosa [6] = test: Antimicrobial activity against Pseudomonas aeruginosa DSM 50071 assessed as growth inhibition at 40 ug per disc after 24 to 48 hrs (reference value: 0 millimeter); type: functional; conditions: read-out: DIZ
Bacillus cereus [7] = test: Antimicrobial activity against Bacillus cereus DSM 4313 assessed as growth inhibition at 40 ug per disc after 24 to 48 hrs (reference value: 0 millimeter); type: functional; conditions: read-out: DIZ
A549 = test: Cytotoxicity against human A549 cells at 10 to 100 uM by MTT assay; type: cell-based; conditions: a549, 100 µM
Procedure, shortened: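 A549 human lung adenocarcinoma cells were kept in DMEM with 10% FBS, 1% penicillin/streptomycin and 2 mM L-glutamine, at 37 °C under 5% CO2. Viability was measured by MTT assay after exposure to 10–100 μM.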

Bacillus cereus [8] = test: Antimicrobial activity against Bacillus cereus DSM 4384 assessed as growth inhibition at 40 ug per disc after 24 to 48 hrs (reference value: 0 millimeter); type: functional; conditions: read-out: DIZ
Bacillus cereus [9] = test: Antimicrobial activity against Bacillus cereus DSM 4384 assessed as growth inhibition at 20 ug per disc after 24 to 48 hrs (reference value: 0 millimeter); type: functional; conditions: read-out: DIZ
Pseudomonas aeruginosa [10] = test: Antimicrobial activity against Pseudomonas aeruginosa DSM 50071 assessed as growth inhibition at 20 ug per disc after 24 to 48 hrs (reference value: 0 millimeter); type: functional; conditions: read-out: DIZ
Staphylococcus aureus [11] = test: Antimicrobial activity against Staphylococcus aureus DSM 25923 assessed as growth inhibition at 10 ug per disc after 24 to 48 hrs (reference value: 0 millimeter); type: functional; conditions: read-out: DIZ
Escherichia coli [12] = test: Antimicrobial activity against Escherichia coli DSM 8579 assessed as growth inhibition at 10 ug per disc after 24 to 48 hrs (reference value: 0 millimeter); type: functional; conditions: read-out: DIZ
Staphylococcus aureus [13] = test: Antimicrobial activity against Staphylococcus aureus DSM 25923 assessed as growth inhibition at 20 ug per disc after 24 to 48 hrs (reference value: 0 millimeter); type: functional; conditions: read-out: DIZ
Escherichia coli [14] = test: Antimicrobial activity against Escherichia coli DSM 8579 assessed as growth inhibition at 20 ug per disc after 24 to 48 hrs (reference value: 0 millimeter); type: functional; conditions: read-out: DIZ
Bacillus cereus [15] = test: Antimicrobial activity against Bacillus cereus DSM 4313 assessed as growth inhibition at 10 ug per disc after 24 to 48 hrs (reference value: 0 millimeter); type: functional; conditions: read-out: DIZ
Bacillus cereus [16] = test: Antimicrobial activity against Bacillus cereus DSM 4384 assessed as growth inhibition at 10 ug per disc after 24 to 48 hrs (reference value: 0 millimeter); type: functional; conditions: read-out: DIZ
Pseudomonas aeruginosa [17] = test: Antimicrobial activity against Pseudomonas aeruginosa DSM 50071 assessed as growth inhibition at 10 ug per disc after 24 to 48 hrs (reference value: 0 millimeter); type: functional; conditions: read-out: DIZ
Bacillus cereus [18] = test: Antimicrobial activity against Bacillus cereus DSM 4313 assessed as growth inhibition at 20 ug per disc after 24 to 48 hrs (reference value: 0 millimeter); type: functional; conditions: read-out: DIZ

## O=C(/C=C/c1ccc(O)c(O)c1)O[C@@H]1C[C@](O)(C(=O)O)C[C@@H](OC(=O)/C=C/c2ccc(O)c(O)c2)[C@H]1O
Plasma [1]
  inhibition: 24.2%
Plasma [2]
  inhibition: 25.5%
Staphylococcus aureus [3]
  zone of inhibition at 40 µg/disc: 6.67 mm
[4]
  Activity: Non-Toxic
Escherichia coli [5]
  zone of inhibition at 40 µg/disc: 8.33 mm
Pseudomonas aeruginosa [6]
  zone of inhibition at 40 µg/disc: 0 mm
Bacillus cereus [7]
  zone of inhibition at 40 µg/disc: 0 mm
A549
  Activity: Non-Toxic
Bacillus cereus [8]
  zone of inhibition at 40 µg/disc: 0 mm

## C[C@@H]1O[C@@H](Oc2c(-c3ccc(O)cc3)oc3cc(O)cc(O)c3c2=O)[C@H](O)[C@H](O)[C@H]1OC(=O)/C=C/c1ccc(O)cc1
Plasma [1]
  inhibition: 31.8%
Bacillus cereus [9]
  zone of inhibition at 20 µg/disc: 5 mm
Plasma [2]
  inhibition: 39.7%
Staphylococcus aureus [3]
  zone of inhibition at 40 µg/disc: 10.7 mm
[4]
  Activity: Non-Toxic
Pseudomonas aeruginosa [10]
  zone of inhibition at 20 µg/disc: 0 mm
Staphylococcus aureus [11]
  zone of inhibition at 10 µg/disc: 5 mm
Escherichia coli [5]
  zone of inhibition at 40 µg/disc: 8.66 mm
Escherichia coli [12]
  zone of inhibition at 10 µg/disc: 3 mm
Staphylococcus aureus [13]
  zone of inhibition at 20 µg/disc: 6.67 mm
Pseudomonas aeruginosa [6]
  zone of inhibition at 40 µg/disc: 9.67 mm
Bacillus cereus [7]
  zone of inhibition at 40 µg/disc: 5.33 mm
Escherichia coli [14]
  zone of inhibition at 20 µg/disc: 4.33 mm
Bacillus cereus [15]
  zone of inhibition at 10 µg/disc: 2.33 mm
A549
  Activity: Non-Toxic
Bacillus cereus [16]
  zone of inhibition at 10 µg/disc: 5 mm
Pseudomonas aeruginosa [17]
  zone of inhibition at 10 µg/disc: 0 mm
Bacillus cereus [18]
  zone of inhibition at 20 µg/disc: 3.33 mm
Bacillus cereus [8]
  zone of inhibition at 40 µg/disc: 9.67 mm

## COC(=O)CC(O)(CC(=O)O)C(=O)O (configuration not stated)
Plasma [1]
  inhibition: inactive
Plasma [2]
  inhibition: inactive
Staphylococcus aureus [3]
  zone of inhibition at 40 µg/disc: 10.7 mm
[4]
  Activity: Non-Toxic
Escherichia coli [5]
  zone of inhibition at 40 µg/disc: 10 mm
Pseudomonas aeruginosa [6]
  zone of inhibition at 40 µg/disc: 0 mm
Bacillus cereus [7]
  zone of inhibition at 40 µg/disc: 5.67 mm
A549
  Activity: Non-Toxic
Bacillus cereus [8]
  zone of inhibition at 40 µg/disc: 0 mm

## COC(=O)CC(O)(CC(=O)OC)C(=O)OC
Plasma [1]
  inhibition: inactive
Plasma [2]
  inhibition: inactive
Staphylococcus aureus [3]
  zone of inhibition at 40 µg/disc: 11.3 mm
[4]
  Activity: Non-Toxic
Escherichia coli [5]
  zone of inhibition at 40 µg/disc: 11.3 mm
Pseudomonas aeruginosa [6]
  zone of inhibition at 40 µg/disc: 6.67 mm
Bacillus cereus [7]
  zone of inhibition at 40 µg/disc: 0 mm
A549
  Activity: Non-Toxic
Bacillus cereus [8]
  zone of inhibition at 40 µg/disc: 0 mm

## C[C@@H]1O[C@@H](Oc2c(-c3cc(O)c(O)c(O)c3)oc3cc(O)cc(O)c3c2=O)[C@H](O)[C@H](O)[C@H]1O
Plasma [1]
  inhibition: 44.4%
Plasma [2]
  inhibition: 34.1%
Staphylococcus aureus [3]
  zone of inhibition at 40 µg/disc: 6.33 mm
[4]
  Activity: Non-Toxic
Escherichia coli [5]
  zone of inhibition at 40 µg/disc: 9.67 mm
Pseudomonas aeruginosa [6]
  zone of inhibition at 40 µg/disc: 5 mm
Bacillus cereus [7]
  zone of inhibition at 40 µg/disc: 0 mm
A549
  Activity: Non-Toxic
Bacillus cereus [8]
  zone of inhibition at 40 µg/disc: 0 mm

## COc1cc(/C=C/C(=O)CC(=O)/C=C/c2ccc(O)c(OC)c2)ccc1O
Plasma [1]
  inhibition: 21.1%
Plasma [2]
  inhibition: 22.9%
